Measurements from ChEMBL document CHEMBL4033795, “Design, Synthesis, and Structure-Activity Relationship Study of 2-Oxo-3,4-dihydropyrimido[4,5- d]pyrimidines as New Colony Stimulating Factor 1 Receptor (CSF1R) Kinase Inhibitors” (J Med Chem, 2018).

Experiments:
[1] = molecular target: Epidermal growth factor receptor (Homo sapiens, UniProt P00533); experiment: Inhibition of recombinant human wild type GST-tagged EGFR cytoplasmic domain (668 to 1210 residues) expressed in baculovirus using tyr4 peptide as substrate after 1 hr by FRET-based Z'-Lyte assay
Sequence of Epidermal growth factor receptor (P00533 whole entry, the tested form may be a part): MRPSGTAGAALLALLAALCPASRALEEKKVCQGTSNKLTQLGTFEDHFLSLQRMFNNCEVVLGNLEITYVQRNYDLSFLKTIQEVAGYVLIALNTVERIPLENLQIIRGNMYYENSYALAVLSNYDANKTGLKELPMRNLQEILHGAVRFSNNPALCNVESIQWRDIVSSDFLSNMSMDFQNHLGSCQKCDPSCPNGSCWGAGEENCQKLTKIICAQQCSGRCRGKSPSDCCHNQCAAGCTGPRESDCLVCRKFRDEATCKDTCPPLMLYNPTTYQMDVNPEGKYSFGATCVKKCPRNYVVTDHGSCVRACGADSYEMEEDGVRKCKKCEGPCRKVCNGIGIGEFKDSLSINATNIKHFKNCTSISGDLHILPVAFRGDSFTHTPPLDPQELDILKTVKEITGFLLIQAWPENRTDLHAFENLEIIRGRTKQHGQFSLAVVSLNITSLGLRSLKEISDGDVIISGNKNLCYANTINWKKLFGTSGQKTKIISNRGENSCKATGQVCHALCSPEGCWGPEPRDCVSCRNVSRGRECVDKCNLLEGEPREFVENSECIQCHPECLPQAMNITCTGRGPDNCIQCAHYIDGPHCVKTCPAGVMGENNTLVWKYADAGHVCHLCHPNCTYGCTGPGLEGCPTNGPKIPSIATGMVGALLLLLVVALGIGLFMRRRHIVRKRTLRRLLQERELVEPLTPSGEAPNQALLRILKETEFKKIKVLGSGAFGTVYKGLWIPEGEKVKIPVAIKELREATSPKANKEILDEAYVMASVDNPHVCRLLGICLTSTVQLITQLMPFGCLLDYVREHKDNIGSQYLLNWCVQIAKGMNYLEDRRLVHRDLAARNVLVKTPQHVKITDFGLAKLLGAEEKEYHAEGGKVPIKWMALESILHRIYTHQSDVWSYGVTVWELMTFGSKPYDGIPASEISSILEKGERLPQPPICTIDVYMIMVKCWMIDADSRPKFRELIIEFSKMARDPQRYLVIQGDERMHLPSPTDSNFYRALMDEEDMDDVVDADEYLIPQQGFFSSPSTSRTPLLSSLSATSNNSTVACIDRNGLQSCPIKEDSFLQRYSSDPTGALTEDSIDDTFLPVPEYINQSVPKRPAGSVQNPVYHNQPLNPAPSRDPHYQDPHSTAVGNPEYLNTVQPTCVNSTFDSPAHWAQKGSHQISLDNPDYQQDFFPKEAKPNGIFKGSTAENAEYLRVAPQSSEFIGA

[2] = molecular target: Macrophage colony-stimulating factor 1 receptor (Homo sapiens, UniProt P07333); experiment: Inhibition of recombinant human His-tagged CSF1R cytoplasmic domain (538 to 910 residues) expressed in baculovirus using tyr4 peptide as substrate after 1 hr by FRET-based Z'-Lyte assay
Sequence of Macrophage colony-stimulating factor 1 receptor (P07333 whole entry, the tested form may be a part): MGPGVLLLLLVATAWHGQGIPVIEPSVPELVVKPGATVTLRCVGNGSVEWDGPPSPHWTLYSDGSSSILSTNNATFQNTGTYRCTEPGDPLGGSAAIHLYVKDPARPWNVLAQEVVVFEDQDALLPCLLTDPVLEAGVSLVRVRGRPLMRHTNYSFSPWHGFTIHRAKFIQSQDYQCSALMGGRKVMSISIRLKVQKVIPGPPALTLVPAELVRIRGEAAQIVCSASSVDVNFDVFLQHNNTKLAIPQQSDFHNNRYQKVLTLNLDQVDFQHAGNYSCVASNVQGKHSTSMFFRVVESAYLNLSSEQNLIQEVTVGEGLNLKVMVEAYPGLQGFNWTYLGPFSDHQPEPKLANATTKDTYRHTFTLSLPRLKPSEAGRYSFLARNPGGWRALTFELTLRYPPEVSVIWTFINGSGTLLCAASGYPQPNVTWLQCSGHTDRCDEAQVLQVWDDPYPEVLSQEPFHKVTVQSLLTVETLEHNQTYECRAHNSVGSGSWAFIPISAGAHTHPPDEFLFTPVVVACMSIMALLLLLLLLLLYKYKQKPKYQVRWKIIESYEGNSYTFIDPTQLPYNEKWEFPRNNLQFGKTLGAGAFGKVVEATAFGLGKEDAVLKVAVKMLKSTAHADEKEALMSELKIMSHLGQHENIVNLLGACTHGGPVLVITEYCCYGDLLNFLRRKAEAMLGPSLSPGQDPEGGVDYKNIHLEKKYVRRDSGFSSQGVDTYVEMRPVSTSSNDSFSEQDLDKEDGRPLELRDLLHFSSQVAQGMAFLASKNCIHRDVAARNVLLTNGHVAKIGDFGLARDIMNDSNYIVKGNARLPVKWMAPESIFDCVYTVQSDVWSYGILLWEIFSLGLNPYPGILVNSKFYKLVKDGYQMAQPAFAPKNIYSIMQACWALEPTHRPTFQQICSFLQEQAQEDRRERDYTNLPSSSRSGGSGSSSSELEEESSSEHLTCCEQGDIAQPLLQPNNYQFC
In short: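 Z′-Lyte FRET assay with CSF1R or EGFR and 2 μM Tyr4 peptide substrate in 1× kinase buffer. ATP was supplied as a 100 μM solution, a stock and not the final concentration. Compounds were 3-fold serially diluted in DMSO. Reaction ran 1 h at room temperature, followed by 1 h development and a stop reagent. Phospho-peptide, no-ATP and DMSO controls were included. IC50 by curve fitting; mean of at least three independent experiments.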

| Compound | IC50 [1] [nM] | IC50 [2] [nM] |
| --- | --- | --- |
| CCC(=O)N1CC[C@H](N2C(=O)N(c3cccc(OC(F)(F)F)c3)Cc3cnc(Nc4ccc(N5CCN(C)CC5)c(C)c4)nc32)C1 | 889 | 151 |
| Cc1cc(Nc2ncc3c(n2)N([C@H]2CCN(C(=O)C4CCCC4)C2)C(=O)N(c2ccccc2Cl)C3)ccc1N1CCN(C)CC1 | 25.5 | 28.4 |
| CCC(=O)N1CC[C@H](N2C(=O)N(c3cc(OC)ccc3F)Cc3cnc(Nc4ccc(N5C[C@@H](C)N(C)[C@@H](C)C5)c(C)c4)nc32)C1 | 888 | 7.8 |
| CCC(=O)N1CC[C@@H](N2C(=O)N(c3ccccc3Cl)Cc3cnc(Nc4ccc(N5CCN(C)CC5)c(C)c4)nc32)C1 | 23.4 | 20.9 |
| Cc1cc(Nc2ncc3c(n2)N([C@H]2CCN(C(=O)C(C)(C)C)C2)C(=O)N(c2ccccc2Cl)C3)ccc1N1CCN(C)CC1 | 29.4 | 20.1 |
| CCC(=O)N1CC[C@H](N2C(=O)N(c3ccccc3Cl)Cc3cnc(Nc4ccc(N5CCN(C)CC5)c(C)c4)nc32)C1 | 15.7 | 5 |
| CCC(=O)N1CC[C@H](N2C(=O)N(c3ccc(F)cc3)Cc3cnc(Nc4ccc(N5CCN(C)CC5)c(C)c4)nc32)C1 | 71.6 | 18.1 |
| CCC(=O)N1CC[C@H](N2C(=O)N(c3cccc(Cl)c3)Cc3cnc(Nc4ccc(N5CCN(C)CC5)c(C)c4)nc32)C1 | 144 | 13.2 |
| C=CC(=O)N1CC[C@H](N2C(=O)N(c3ccccc3Cl)Cc3cnc(Nc4ccc(N5CCN(C)CC5)c(C)c4)nc32)C1 | 0.5 | 30 |
| FC(F)(F)c1ccc(CNc2ccc(Cc3c[nH]c4ncc(Cl)cc34)cn2)cn1 [PEXIDARTINIB] | > 10000 |  |

Now from value to molecule:

| IC50 [1] [nM] | IC50 [2] [nM] | Compound |
| --- | --- | --- |
| 216 | 7 | CCC(=O)N1CC[C@H](N2C(=O)N(c3cc(OC)ccc3F)Cc3cnc(Nc4ccc(N5C[C@H]6CN(C)C[C@H]6C5)c(C)c4)nc32)C1 |
| 17.6 | 5.2 | CCC(=O)N1CC[C@H](N2C(=O)N(c3ccccc3F)Cc3cnc(Nc4ccc(N5CCN(C)CC5)c(C)c4)nc32)C1 |
| 518 | 10 | CCC(=O)N1CC[C@H](N2C(=O)N(c3cc(OC)ccc3F)Cc3cnc(Nc4ccc(N5CCN(C)CC5)c(CC)c4)nc32)C1 |
| 715 | 7.2 | CCC(=O)N1CC[C@H](N2C(=O)N(c3cc(OC)ccc3F)Cc3cnc(Nc4ccc(N5CCN(C)[C@@H](C)C5)c(C)c4)nc32)C1 |
| 1600 | 30.4 | CCC(=O)N1CC[C@H](N2C(=O)N(c3cc(OC)ccc3F)Cc3cnc(Nc4ccc(N5CCN(C)CC5)cc4OC)nc32)C1 |
| 148 | 25.9 | CCC(=O)N1CC[C@H](N2C(=O)N(c3cc(OC)ccc3F)Cc3cnc(Nc4ccc(N5CCN(C(C)=O)CC5)c(C)c4)nc32)C1 |
| 153 | 5.8 | CCC(=O)N1CC[C@H](N2C(=O)N(c3ccc(OC)cc3)Cc3cnc(Nc4ccc(N5CCN(C)CC5)c(C)c4)nc32)C1 |
| 27.4 | 5.1 | CCC(=O)N1CC[C@H](N2C(=O)N(c3ccccc3OC)Cc3cnc(Nc4ccc(N5CCN(C)CC5)c(C)c4)nc32)C1 |
| 209 | 4.9 | CCC(=O)N1CC[C@H](N2C(=O)N(c3cc(OC)ccc3F)Cc3cnc(Nc4ccc(N5CCCN(C)CC5)c(C)c4)nc32)C1 |
| 467 | 41.2 | CCC(=O)N1CC[C@H](N2C(=O)N(c3cc(OC)ccc3F)Cc3cnc(Nc4ccc(N5CCCCC5)c(C)c4)nc32)C1 |
| 600 | 5.8 | CCC(=O)N1CC[C@H](N2C(=O)N(c3cc(OC)ccc3F)Cc3cnc(Nc4ccc(N5CCN(C)CC5)c(OC)c4)nc32)C1 |
| 626 | 25.2 | CCC(=O)N1CC[C@H](N2C(=O)N(c3cc(OC)ccc3F)Cc3cnc(Nc4ccc(N5CCOCC5)c(C)c4)nc32)C1 |
| 224 | 6.2 | CCC(=O)N1CC[C@H](N2C(=O)N(c3cc(OC)ccc3F)Cc3cnc(Nc4ccc(N5CCC6(CCN(C)CC6)CC5)c(C)c4)nc32)C1 |
| 3400 | 31.9 | CCC(=O)N1CC[C@H](N2C(=O)N(c3cc(OC)ccc3F)Cc3cnc(Nc4ccc(N5CCN(C)CC5)c(C(F)(F)F)c4)nc32)C1 |
